Results: ChEMBL document CHEMBL1124558, “Differential effects of a series of hydroxamic acid derivatives on 5-lipoxygenase and cyclooxygenase from neutrophils and 12-lipoxygenase from platelets and their in vivo effects on inflammation and anaphylaxis” (J Med Chem, 1989)

Tests used:
Mus musculus = assay: In vivo inhibition of mouse ear inflammation; type: functional; set-up: concentration or dose not given beside the values
In short: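 Compound or ethanol vehicle applied topically to one ear of male DBA/2J mice 60 min before arachidonic acid (2 mg/ear). […] Groups of 5 mice.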

Cavia porcellus [1] = assay: In vivo inhibitory activity against guinea pig systemic anaphylaxis when administered a compound dose (200 mg/kg) perorally; type: functional; conditions: po
In short: (§1)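 Male Hartley guinea pigs sensitised ip with ovalbumin (2.7 mg/kg) plus LPS adjuvant, then challenged 2 weeks later with 1% ovalbumin aerosol for 30 s. Pretreated with pyrilamine, indomethacin and propranolol 20 min before challenge. Compound given in PEG 400 1 h before challenge.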

[2] = target: Cyclooxygenase (Rattus norvegicus) (UniProt P35355+Q63921); assay: Inhibition of Prostaglandin G/H synthase in rat polymorphonuclear leukocytes; type: cell-based; set-up: concentration or dose not given beside the values; conditions: concentration not given here
In short: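 Homogenate of glycogen-elicited rat peritoneal PMNs in 0.1 M Tris-HCl pH 8.2 with 10 μM NDGA, preincubated 5 min at 37 °C with compound (≤0.1% DMSO). [14C]arachidonic acid (8 μM) added with 4 mM glutathione and epinephrine; 10 min reaction. TxB2 and PGF2α separated by TLC and counted.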

12-lipoxygenase = 12-lipoxygenase (Rattus norvegicus, UniProt F1LQ70); assay: In vitro inhibitory activity against rat platelet 12-lipoxygenase
Chain of 12-lipoxygenase (F1LQ70 whole entry, looked up): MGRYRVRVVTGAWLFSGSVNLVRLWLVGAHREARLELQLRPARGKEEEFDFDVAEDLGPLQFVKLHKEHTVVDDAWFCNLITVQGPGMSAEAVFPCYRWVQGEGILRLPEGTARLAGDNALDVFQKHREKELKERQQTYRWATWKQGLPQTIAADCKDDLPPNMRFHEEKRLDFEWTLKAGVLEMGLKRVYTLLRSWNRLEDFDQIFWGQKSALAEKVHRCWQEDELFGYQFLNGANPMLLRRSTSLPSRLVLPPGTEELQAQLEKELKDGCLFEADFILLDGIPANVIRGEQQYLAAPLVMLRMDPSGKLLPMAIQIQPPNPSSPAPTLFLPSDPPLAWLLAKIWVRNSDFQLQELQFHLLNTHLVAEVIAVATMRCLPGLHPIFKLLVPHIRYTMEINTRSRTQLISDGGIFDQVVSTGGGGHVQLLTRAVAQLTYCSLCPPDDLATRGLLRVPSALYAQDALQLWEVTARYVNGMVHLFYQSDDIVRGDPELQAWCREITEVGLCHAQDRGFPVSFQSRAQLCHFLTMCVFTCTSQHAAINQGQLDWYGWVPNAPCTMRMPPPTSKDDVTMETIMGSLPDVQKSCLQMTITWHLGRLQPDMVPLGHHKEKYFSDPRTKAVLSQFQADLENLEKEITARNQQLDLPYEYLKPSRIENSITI

[3] = target: T1, Arachidonate 12-lipoxygenase (Rattus norvegicus) (UniProt Q02759); assay: In vitro inhibitory activity against rat platelet 12-lipoxygenase at 30 uM
T1 sequence (whole entry): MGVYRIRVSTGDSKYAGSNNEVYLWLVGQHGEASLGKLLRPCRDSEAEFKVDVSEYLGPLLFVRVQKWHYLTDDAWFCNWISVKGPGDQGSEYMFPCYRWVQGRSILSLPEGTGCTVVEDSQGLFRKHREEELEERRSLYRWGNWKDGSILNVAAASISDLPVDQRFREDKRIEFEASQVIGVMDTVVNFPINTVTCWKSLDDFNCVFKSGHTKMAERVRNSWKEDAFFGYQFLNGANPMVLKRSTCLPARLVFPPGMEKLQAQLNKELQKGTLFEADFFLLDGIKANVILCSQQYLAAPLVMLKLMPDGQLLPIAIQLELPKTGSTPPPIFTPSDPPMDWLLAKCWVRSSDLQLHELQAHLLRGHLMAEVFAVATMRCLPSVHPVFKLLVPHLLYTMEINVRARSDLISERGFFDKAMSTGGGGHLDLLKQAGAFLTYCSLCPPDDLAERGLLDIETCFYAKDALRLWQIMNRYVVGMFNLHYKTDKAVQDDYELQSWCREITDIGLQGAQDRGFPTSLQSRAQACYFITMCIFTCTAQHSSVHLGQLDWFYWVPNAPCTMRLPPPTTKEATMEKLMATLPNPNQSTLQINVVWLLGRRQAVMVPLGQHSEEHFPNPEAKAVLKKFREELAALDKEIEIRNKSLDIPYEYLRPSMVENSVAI
In short: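 Cell-free cytosolic 12-lipoxygenase from Sprague-Dawley rat platelets (0.4 mg/mL), preincubated 5 min at 30 °C with compound in DMSO (≤0.1% final), 25 mM Tris pH 7.4, 1 μM indomethacin, 100 μM glutathione; reaction started with 6 μM [14C]arachidonic acid and quenched with citric acid/NDGA after 3 min. 12-HETE isolated by TLC and counted by scintillation; % inhibition, duplicate.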

[4] = target: T2, Polyunsaturated fatty acid 5-lipoxygenase (Homo sapiens, UniProt P09917); assay: In vitro inhibitory activity against polymorphonuclear leukocyte 5-lipoxygenase in human cell at 10 uM
T2 sequence (P09917 whole entry): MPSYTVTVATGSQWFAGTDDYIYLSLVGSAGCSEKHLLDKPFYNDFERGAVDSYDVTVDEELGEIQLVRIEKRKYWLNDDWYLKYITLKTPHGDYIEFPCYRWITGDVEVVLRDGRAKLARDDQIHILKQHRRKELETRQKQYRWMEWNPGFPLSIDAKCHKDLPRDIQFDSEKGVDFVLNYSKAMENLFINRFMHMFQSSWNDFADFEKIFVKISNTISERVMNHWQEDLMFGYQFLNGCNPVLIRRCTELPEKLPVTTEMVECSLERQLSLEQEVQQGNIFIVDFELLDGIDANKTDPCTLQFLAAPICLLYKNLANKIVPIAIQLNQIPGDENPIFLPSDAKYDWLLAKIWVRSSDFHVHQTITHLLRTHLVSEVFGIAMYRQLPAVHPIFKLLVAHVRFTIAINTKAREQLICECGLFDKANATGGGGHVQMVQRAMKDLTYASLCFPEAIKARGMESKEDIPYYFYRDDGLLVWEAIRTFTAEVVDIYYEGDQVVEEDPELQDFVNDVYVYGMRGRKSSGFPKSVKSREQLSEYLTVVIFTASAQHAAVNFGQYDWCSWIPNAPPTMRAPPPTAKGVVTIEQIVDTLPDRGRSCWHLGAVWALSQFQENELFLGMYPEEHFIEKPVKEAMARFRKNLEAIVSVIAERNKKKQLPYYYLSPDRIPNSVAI
In short: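 Human PMNs from venous blood of a healthy volunteer (EDTA) were purified by dextran sedimentation, a Percoll gradient and NH4Cl red-cell lysis (>90% pure). They were held in Ca/Mg PBS with 1 mg/mL glucose and 1 μM indomethacin, then challenged with A23187 (0.8 μM) and [14C]arachidonic acid (4 μM) for 3 min. 5-HETE was measured by TLC and scintillation counting.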

[5] = target: T3, Polyunsaturated fatty acid 5-lipoxygenase (Rattus norvegicus) (UniProt P12527); assay: In vitro inhibitory activity against polymorphonuclear leukocyte 5-lipoxygenase in rat cell at 1 uM
T3 sequence (whole entry): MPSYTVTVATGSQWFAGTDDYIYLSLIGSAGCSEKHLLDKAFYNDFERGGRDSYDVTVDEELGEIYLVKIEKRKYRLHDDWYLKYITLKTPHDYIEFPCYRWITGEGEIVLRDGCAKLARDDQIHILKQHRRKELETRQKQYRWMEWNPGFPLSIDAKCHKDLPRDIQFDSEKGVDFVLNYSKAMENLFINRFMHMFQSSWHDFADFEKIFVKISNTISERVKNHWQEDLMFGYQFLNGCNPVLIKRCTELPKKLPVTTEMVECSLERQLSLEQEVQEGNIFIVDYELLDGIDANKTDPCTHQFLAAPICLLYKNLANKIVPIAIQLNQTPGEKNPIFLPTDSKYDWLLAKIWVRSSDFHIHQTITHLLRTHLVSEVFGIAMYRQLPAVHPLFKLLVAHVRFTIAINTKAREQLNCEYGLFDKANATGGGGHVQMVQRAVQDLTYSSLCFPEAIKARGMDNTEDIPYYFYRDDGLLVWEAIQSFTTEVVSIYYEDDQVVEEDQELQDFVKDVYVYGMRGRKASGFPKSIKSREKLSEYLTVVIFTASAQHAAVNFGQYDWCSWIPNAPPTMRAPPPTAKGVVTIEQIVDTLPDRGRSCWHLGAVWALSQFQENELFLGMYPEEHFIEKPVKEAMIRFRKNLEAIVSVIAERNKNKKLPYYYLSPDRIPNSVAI
In short: (§2)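 Intact glycogen-elicited peritoneal PMNs pooled from 4–5 Sprague-Dawley rats (250 g), preincubated 5 min at 30 °C with compound in DMSO (≤0.1% final) plus 1 μM indomethacin. Challenge with [14C]arachidonic acid (4 μM) and A23187 (0.8 μM) for 3 min. Extraction, TLC, 5-HETE by scintillation counting.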

Cavia porcellus [6] = assay: In vivo inhibitory activity against guinea pig systemic anaphylaxis when administered a compound dose (10 mg/kg) intravenously; type: functional; conditions: iv
[7] = target: T4, Polyunsaturated fatty acid 5-lipoxygenase (Rattus norvegicus, UniProt P12527); assay: In vitro inhibition of rat polymorphonuclear leukocyte 5-lipoxygenase; in short: as §2
T4 sequence (P12527 whole entry): T3 sequence (whole entry)

Cavia porcellus [8] = assay: In vivo inhibitory activity against guinea pig systemic anaphylaxis when administered a compound dose (50 mg/kg) perorally; type: functional; conditions: po; in short: as §1
[9] = target: T2, Polyunsaturated fatty acid 5-lipoxygenase; assay: In vitro inhibition of polymorphonuclear leukocyte derived human 5-lipoxygenase
In short: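 PMNs from venous blood of healthy volunteers, isolated by dextran sedimentation and Percoll gradient (>90% pure) and held in Ca/Mg PBS with 1 mg/mL glucose and 1 μM indomethacin. Challenged with calcium ionophore and [14C]arachidonic acid for 3 min. 5-HETE measured by TLC and scintillation counting; IC50 read graphically.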

Structure (SMILES)	Inhibition (Mus musculus) [%]	inhibition in vivo at 200 mg/kg (Cavia porcellus [1]) [%]	inhibition [2] [%]	Ki (12-lipoxygenase) [µM]	inhibition [3] [%]	Inhibition [4] [%]	inhibition [5] [%]	inhibition in vivo at 10 mg/kg (Cavia porcellus [6]) [%]	IC50 [7] [µM]	inhibition in vivo at 50 mg/kg (Cavia porcellus [8]) [%]	IC50 [9] [µM]
O=C(Cc1ccc(OCc2ccccc2)cc1)N(O)CCc1ccccc1	39	17	< 10	1.6							
O=C(/C=C/c1ccc(OCc2ccccc2)cc1)N(O)CCc1ccccc1			< 10		3	< 10	24				
O=C(CCCc1ccccc1)N(O)CCc1ccccc1	56		44					50	0.3	17	0.18
